The subject of data set [1] is Coxsackievirus B2. Kind of data set: Antiviral activity against Coxsackie virus type B2 virus infected in african green monkey Vero-76 cells after 3 days by plaque reduction assay. Format: functional, organism-based. To be noted: Enterovirus B, Vero 76, 72 h. The gist of the method: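 Vero 76 cells seeded at 2 × 10^5 cells/well, grown overnight to confluence at 37 °C in 5% CO2, then infected at 50–100 PFU/well. Unadsorbed virus removed. Overlay of DMEM with 1% inactivated FCS and 0.75% methylcellulose, with or without serial compound dilutions. After 3 days at 37 °C, fixed and stained with crystal violet in PBS/50% ethanol; plaques counted. EC50 is the concentration reducing plaque number by 50%.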

Data set [2] deals with MT4. Kind of data set: Cytotoxicity against human MT4 cells after 96 hrs by MTT assay. Format: cell-based. To be noted: mt4, 96 h. In a few lines:
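Exponentially growing mock-infected MT-4 seeded at 1 × 10^5 cells/mL in RPMI-1640 with 10% FCS, penicillin and streptomycin. Incubated with or without serial compound dilutions at 37 °C, 5% CO2. Viability by MTT after 96 h. CC50 = concentration reducing viability 50%.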
(Tetrazolium assays rely on reduction of a dye to a coloured formazan, in cell work by metabolically active cells.)

For data set [3], the system named is Mammalian orthoreovirus 1. Kind of data set: Antiviral activity against Reovirus-1 infected in BHK-21 cells assessed as inhibition of virus-induced cytopathicity after 3 to 4 days by MTT assay. To be noted: Mammalian orthoreovirus 1, BHK-21. Format: functional, organism-based. In a few lines: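 BHK-21 cells seeded at 5 × 10^4 cells/well, grown overnight to confluent monolayers at 37 °C in 5% CO2, then infected at m.o.i. 0.01 in serum-free medium. One hour later, MEM Earle's with 1% final inactivated FCS added, with or without serial compound dilutions. Viability read by MTT after 3–4 days at 37 °C. EC50 is the concentration giving 50% protection from cytopathogenicity.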

Data set [4] can be described thus: Cytotoxicity against MDBK cells after 48 to 96 hrs by MTT assay. To be noted: cattle, mdbk. Format: cell-based, Bos taurus. In a few lines: (§1)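 Mock-infected cells in maintenance medium, MDBK at 6 × 10^5 and BHK at 1 × 10^6 cells/mL initial density, with or without serial compound dilutions. Run in parallel with antiviral assays. Viability by MTT after 48–96 h at 37 °C, 5% CO2. CC50 = concentration reducing viability 50%.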

Data set [5] has as its system Vero. Kind of data set: Cytotoxicity against african green monkey Vero 76 cells by crystal violet staining. To be noted: chlorocebus sabaeus, vero. It is filed as cell-based. In a few lines:
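Mock-infected Vero 76 seeded at 4 × 10^5 cells/mL, run in parallel with plaque assays, with or without serial compound dilutions. Cell number of monolayers determined by crystal violet staining. CC50 = concentration reducing viable cell number 50%.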

Data set [6] concerns Vesicular stomatitis virus. Kind of data set: Antiviral activity against Vesicular stomatitis virus after 2 days by plaque reduction assay. Format: functional, organism-based.
Data set [7] has as its system Vaccinia virus. Kind of data set: Antiviral activity against Vaccinia virus after 3 days by plaque reduction assay. Format: functional, organism-based. To be noted: Orthopoxvirus vaccinia. A general note: In a plaque reduction assay, fewer plaques than in the control indicate reduced infectivity or spread.
Data set [8] relates to Human immunodeficiency virus 1. Kind of data set: Antiviral activity against HIV1 infected in human MT4 cells assessed as inhibition of virus-induced cytopathicity after 4 days by MTT assay. Format: functional, organism-based.
For data set [9], the system named is Human alphaherpesvirus 1. Kind of data set: Antiviral activity against HSV1 infected in Vero-76 cells after 3 days by plaque reduction assay. It is filed as functional, organism-based. To be noted: Human alphaherpesvirus 1, Vero 76, 72 h.
The subject of data set [10] is Respiratory syncytial virus. Kind of data set: Antiviral activity against Respiratory syncytial virus A2 infected in Vero-76 cells after 5 days by plaque reduction assay. It is filed as functional, organism-based. To be noted: human respiratory syncytial virus, A2, Vero 76, 120 h.
Data set [11] relates to Yellow fever virus. Kind of data set: Antiviral activity against Yellow fever virus infected in BHK-21 cells assessed as inhibition of virus-induced cytopathicity after 3 to 4 days by MTT assay. It is filed as functional, organism-based. For orientation: Cytopathic effects are the visible damage that an infection or toxin causes in cultured cells.
The nature of data set [12]: Cytotoxicity against hamster BHK21 cells assessed as reduction in cell viability after 48 to 96 hrs by MTT assay. It is filed as cell-based, Mesocricetus auratus, BHK-21. To be noted: bhk-21. The gist of the method: as §1
For data set [13], the system named is Poliovirus 1. Kind of data set: Antiviral activity against Human poliovirus 1 strain Sabin after 2 days by plaque reduction assay. Format: functional. To be noted: Enterovirus C, 48 h.

Structures are written as SMILES. Activity calls are given as the source filed them. How the calls were made is not given here.

Regarding `O=c1cccc2n1CC1CC2CN(/N=N/c2cccc([N+](=O)[O-])c2)C1` (configuration not stated), the EC50 in [1] was over 90 µM; in [3], 80 µM; in data set [9], over 90 µM; in data set [10], at least 90 µM; in data set [11], over 100 µM; in data set [13], over 90 µM. In addition, the half-maximal cytotoxic concentration (CC50) is over 100 µM in data set [2], over 100 µM in data set [4], 90 µM in [5] and over 100 µM in data set [12]. In addition, the outcome in data set [6] and in data set [7] was inactive. Also, the inhibition entry in [8] is “inactive”.

As for `O=[N+]([O-])c1cccc(/N=N/N2CCCCC2)c1`, the EC50 in data set [1] is over 83 µM; in [3], over 100 µM; in data set [9], over 83 µM; in data set [10], over 83 µM; in data set [11], over 100 µM; in [13], over 83 µM. Moreover, the cytotoxic concentration (CC50) in data set [2] is over 100 µM; in [4], over 100 µM; in data set [5], 83 µM; in data set [12] it was over 100 µM. Further, the outcome in data set [6] and in data set [7] was inactive. Moreover, the inhibition result in [8] is “inactive”.

In the case of `CN1CCN(/N=N/c2cc(F)ccc2F)CC1`, the EC50 is 71 µM in data set [1]; 30 µM in [3]; 64 µM in data set [9]; over 100 µM in data set [10]; 50 µM in [11]; over 100 µM in data set [13]. Also, the CC50 in data set [2] was over 100 µM; in data set [4], over 100 µM; in data set [5] it was at least 100 µM; in data set [12] it was over 100 µM. The outcome in [6] and in data set [7] was inactive. For the same compound, the inhibition result in [8] was “inactive”.

As to `Brc1cccc(/N=N/N2CCCC2)c1`, the EC50 in [1], in data set [3], in data set [9], in data set [10], in data set [11] and in data set [13] was over 100 µM throughout. The half-maximal cytotoxic concentration (CC50) in data set [2] was over 100 µM; in data set [4], over 100 µM; in data set [5], at least 100 µM; in data set [12], over 100 µM. In addition, the outcome in data set [6] and in data set [7] was inactive. For the same compound, the inhibition result in data set [8] is “inactive”.

Consider `O=[N+]([O-])c1ccc(/N=N/N2CCCC2)cc1`, for which the concentration giving a half-maximal response (EC50) in data set [1] is over 90 µM; in [3] it was over 100 µM; in [9] it was over 90 µM; in data set [10], 60 µM; in data set [11], over 100 µM; in data set [13] it was 15 µM. The CC50 in data set [2] was at least 100 µM; in data set [4], over 100 µM; in data set [5], 90 µM; in [12], at least 100 µM. Moreover, the result in data set [6] and in data set [7] was inactive. The inhibition entry in data set [8] is “inactive”.

For `Clc1cccc(/N=N/N2CCCCC2)c1`, the EC50 in data set [1], in data set [3], in [9], in [10], in data set [11] and in data set [13] was over 100 µM each time. Besides, the half-maximal cytotoxic concentration (CC50) in data set [2], in data set [4], in [5] and in [12] was over 100 µM each time. Moreover, the result in data set [6] and in [7] was inactive. Moreover, in data set [8], the inhibition entry is “inactive”.

Consider `c1ccc(N=NNc2ccccc2)cc1`, for which the 50% cytotoxic concentration (CC50) was 47 µM in [2], over 100 µM in data set [4], 90 µM in data set [5] and over 100 µM in data set [12].

In general, EC50 refers to the concentration that produces a half-maximal response. As a reminder, the CC50 is the concentration giving 50% cytotoxicity.

Values taken from ChEMBL document CHEMBL1154067, “Antiviral and cytotoxic activities of aminoarylazo compounds and aryltriazene derivatives” (Bioorg Med Chem, 2009).
